Experimental data reported in ChEMBL document CHEMBL1123757, “Selective thromboxane synthetase inhibitors and antihypertensive agents. New derivatives of 4-hydrazino-5H-pyridazino[4,5-b]indole, 4-hydrazinopyridazino[4,5-a]indole, and related compounds” (J Med Chem, 1987).

Columns and labels:
[1] = species on record: Homo sapiens; experiment: In vitro inhibition of platelet aggregation induced by […] (PRP incubated for 5 minutes at 37 degree C) at 10e-5 M; No significance; type: functional
[2] = test system: Rattus norvegicus; experiment: Antihypertensive activity in spontaneously hypertensive rats (SHR) measured by percentage fall in arterial pressure (AP) at 25 mg/kg administered intraperitoneally at 5 h; type: functional, Artery; conditions: route intraperitoneal
In short: (§1)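 Unanesthetized Okamoto-strain SHR, male and female, 8 weeks old, 300–350 g, systolic pressure ≥190 mmHg, heart rate 400–650 beats/min; five animals per dose. Given ip at 2.5 mL/kg, dissolved or suspended in normal saline or saline with 0.2% (carboxymethyl)cellulose and 1.0% Tween 80. Tail AP and CR recorded by mechanical transduction at set times; reported as percentage fall from control.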

[3] = test system: Rattus norvegicus; experiment: Antihypertensive activity in spontaneously hypertensive rats (SHR) measured by percentage fall in cardiac rhythm (CR) at 25 mg/kg administered intraperitoneally at 1 h; type: functional, Heart; conditions: route intraperitoneal; in short: as §1
[4] = species on record: Homo sapiens; experiment: In vitro inhibition of platelet aggregation induced by AA (PRP incubated for 60 minutes at 37 degree C) at 10e-5 M; No significance; type: functional
In short: (§2)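 Human venous blood anticoagulated with 3.8% sodium citrate (1:9). PRP from centrifugation at 800 rpm for 10 min at room temperature. Count adjusted with PPP to […]. Compound in saline with 10% ethylene glycol is added to PRP and incubated at 37 °C before the agonist. Agonists: ADP 2×10^-5 M, AA 0.6 mM, PGH2 2.8 μM, adrenaline 0.6 μM. Born absorbance aggregometry; n = 5.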

[5] = species on record: Homo sapiens; experiment: In vitro inhibition of platelet aggregation induced by ADP-II (PRP incubated for 5 minutes at 37 degree C) at 10e-5 M; No significance; type: functional; in short: as §2
[6] = species on record: Homo sapiens; experiment: In vitro inhibition of platelet aggregation induced by ADP-II (PRP incubated for 60 minutes at 37 degree C) at 10e-5 M; type: functional; conditions: 1 h; in short: as §2
[7] = test system: Rattus norvegicus; experiment: Antihypertensive activity in spontaneously hypertensive rats (SHR) measured by percentage fall in cardiac rhythm (CR) at 25 mg/kg administered intraperitoneally at 5 h; No significance; type: functional, organism-based; design: dose 25 mg/kg; conditions: Heart
In short: (§3)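 Conscious SHR (Okamoto strain), 8 weeks old, male and female, 300–350 g, systolic BP ≥190 mmHg, CR 400–650 beats/min. Given ip or po at 2.5 mL/kg in normal saline or saline with 0.2% (carboxymethyl)cellulose and 1.0% Tween 80. Tail AP and CR recorded by mechanical transduction at 1, 3, 5 and 24 h, five animals per dose. Effect expressed as % fall versus control.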

[8] = test system: Rattus norvegicus; experiment: Antihypertensive activity in spontaneously hypertensive rats (SHR) measured by percentage fall in cardiac rhythm (CR) at 25 mg/kg administered intraperitoneally at 3 h; type: functional, Heart; conditions: route intraperitoneal; in short: as §1
[9] = test system: Rattus norvegicus; experiment: Antihypertensive activity in spontaneously hypertensive rats (SHR) measured by percentage fall in arterial pressure (AP) at 25 mg/kg administered intraperitoneally at 1 h; type: functional, Artery; conditions: route intraperitoneal; in short: as §1
[10] = test system: Rattus norvegicus; experiment: Antihypertensive activity in spontaneously hypertensive rats (SHR) measured by percentage fall in arterial pressure (AP) at 25 mg/kg administered intraperitoneally at 3 h; type: functional, Artery; conditions: route intraperitoneal; in short: as §1
[11] = species on record: Homo sapiens; experiment: No significance in vitro inhibition of platelet aggregation induced by ADP-II (PRP incubated for 60 minutes at 37 degree C) at 10e-5 M;No significance; type: functional; in short: as §2
[12] = test system: Rattus norvegicus; experiment: Antihypertensive activity in spontaneously hypertensive rats (SHR) measured by percentage fall in cardiac rhythm (CR) at 5 mg/kg administered intraperitoneally at 5 h;No significance; type: functional, organism-based; design: dose 5 mg/kg; conditions: Heart; in short: as §3
[13] = test system: Rattus norvegicus; experiment: Antihypertensive activity in spontaneously hypertensive rats (SHR) measured by percentage fall in cardiac rhythm (CR) at 25 mg/kg administered perorally at 24 h;No significance; type: functional, organism-based; design: dose 25 mg/kg; conditions: Heart; in short: as §3
[14] = test system: Rattus norvegicus; experiment: Antihypertensive activity in spontaneously hypertensive rats (SHR) measured by percentage fall in cardiac rhythm (CR) at 25 mg/kg administered perorally at 5 h;No significance; type: functional, organism-based; design: dose 25 mg/kg; conditions: Heart; in short: as §3
[15] = test system: Rattus norvegicus; experiment: Antihypertensive activity in spontaneously hypertensive rats (SHR) measured by percentage fall in cardiac rhythm (CR) at 5 mg/kg administered intraperitoneally at 24 h;No significance; type: functional, organism-based; design: dose 5 mg/kg; conditions: Heart; in short: as §3
[16] = test system: Rattus norvegicus; experiment: Antihypertensive activity in spontaneously hypertensive rats (SHR) measured by percentage fall in arterial pressure (AP) at 1 mg/kg administered intraperitoneally at 3 h;No significance; type: functional, organism-based; design: dose 1 mg/kg; conditions: Artery; in short: as §1
[17] = test system: Rattus norvegicus; experiment: Antihypertensive activity in spontaneously hypertensive rats (SHR) measured by percentage fall in arterial pressure (AP) at 1 mg/kg administered intraperitoneally at 5 h;No significance; type: functional, organism-based; design: dose 1 mg/kg; conditions: Artery; in short: as §1
[18] = test system: Rattus norvegicus; experiment: Antihypertensive activity in spontaneously hypertensive rats (SHR) measured by percentage fall in arterial pressure (AP) at 25 mg/kg administered intraperitoneally at 24 h; No significance; type: functional, organism-based; design: dose 25 mg/kg; conditions: Artery; in short: as §1
[19] = test system: Rattus norvegicus; experiment: Antihypertensive activity in spontaneously hypertensive rats (SHR) measured by percentage fall in arterial pressure (AP) at 1 mg/kg administered intraperitoneally at 24 h;No significance; type: functional, organism-based; design: dose 1 mg/kg; conditions: Artery; in short: as §1

SMILES	inhibition [1]	Decrease in AP [2]	Decrease in CR [3]	inhibition [4]	inhibition [5]	inhibition at 10 µM [6]	inhibition [7]	Decrease in CR [8]	Decrease in AP [9]	Decrease in AP [10]	inhibition [11]	Decrease in CR [12]	Decrease in CR [13]	Decrease in CR [14]	Decrease in CR [15]	Decrease in AP [16]	Decrease in AP [17]	Decrease in AP [18]	Decrease in AP [19]
COc1ccc2[nH]c3c(O)nncc3c2c1	No significant values	5%	7%	No significant values	No significant values	100%	No significant values	5%	10%	10%									
NNc1[nH]ncc2c3cc(OCc4ccccc4)ccc3nc1-2	No significant values			No significant values	No significant values						No significant values	No significant values	No significant values	No significant values	No significant values	No significant values	No significant values	No significant values	No significant values
